The source of these data is paper PMC7612733 (Biochemistry, 2022).

Series [1] deals with T1, wt horcolin (Hordeum vulgare, UniProt Q5U9T2).
T1 sequence (Q5U9T2 1-146): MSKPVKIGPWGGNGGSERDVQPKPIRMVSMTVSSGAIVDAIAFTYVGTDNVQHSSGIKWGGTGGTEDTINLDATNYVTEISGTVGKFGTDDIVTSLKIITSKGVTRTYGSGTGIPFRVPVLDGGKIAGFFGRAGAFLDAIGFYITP
Briefly: 1H-15N HSQC-detected NMR titration with TITAN 2D lineshape modeling, wt horcolin. In kind it is binding, Hordeum vulgare (barley).

Series [2] deals with T2, D39A horcolin (Hordeum vulgare, UniProt Q5U9T2, D39A).
T2 sequence (Q5U9T2 1-146 D39A): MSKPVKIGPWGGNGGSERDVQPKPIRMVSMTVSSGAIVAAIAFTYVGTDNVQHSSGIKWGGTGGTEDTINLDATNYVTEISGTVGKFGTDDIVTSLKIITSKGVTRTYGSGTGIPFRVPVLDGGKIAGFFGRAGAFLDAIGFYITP
In kind it is binding, Hordeum vulgare (barley). In a few lines: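 15N-labelled D39A horcolin carried a C-terminal His tag, was expressed in E. coli BL21(DE3) in M9 medium and purified by Ni-NTA. NMR buffer was pH 7.4: 25 mM Tris, 50 mM NaCl, 1 mM EDTA, 0.03% NaN3, 10% D2O. HSQC spectra were taken over 21 methyl-α-D-mannose points from 0 to 914 mM. Sixteen residues were globally lineshape-fitted in TITAN; errors are SD of 100 bootstraps.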

Series [3] has as its target T3, D138A horcolin (Hordeum vulgare, UniProt Q5U9T2, D138A).
T3 sequence (Q5U9T2 1-146 D138A): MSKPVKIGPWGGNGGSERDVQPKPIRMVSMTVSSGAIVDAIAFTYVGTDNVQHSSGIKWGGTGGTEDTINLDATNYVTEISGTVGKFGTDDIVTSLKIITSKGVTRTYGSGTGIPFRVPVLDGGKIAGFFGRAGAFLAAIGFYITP
Type of series: binding, Hordeum vulgare (barley). In a few lines:
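Uniformly 15N-labelled, C-terminally His-tagged D138A horcolin was expressed in E. coli BL21(DE3) in M9 medium and purified on Ni-NTA. Samples were in 25 mM Tris, 50 mM NaCl, 1 mM EDTA, 0.03% NaN3, 10% D2O, pH 7.4. 1H-15N HSQC spectra were recorded at 18 methyl-α-D-mannose concentrations from 0 to 167 mM. Lineshapes of 14 residues were globally fitted in TITAN; errors are SD of 100 bootstrap replicas.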

Series [4] concerns the molecule itself. Kind of series: crystal structure.
Series [5] concerns the target HIV gp120. The settings on record: read-out: equilibrium dissociation constant (Kd); cited from earlier work.
In series [6] the test system is HIV-1. As to conditions: cited from earlier work.

Turning to `CO[C@H]1O[C@H](CO)[C@@H](O)[C@H](O)[C@@H]1O` [mannose, methyl-α-D-mannose], the koff1 result in series [1] (CBS1, wt horcolin, sequential model) is “(2.4 ± 0.2) x 10^3 s^-1”; in series [2] (CBS1 only, D39A horcolin, two-state model) it was “(16.4 ± 0.7) x 10^3 s^-1”. The kon1 result in series [1] (CBS1, wt horcolin, sequential model, from koff and Kd) was “(1.19 ± 0.08) x 10^5 M^-1s^-1”; in series [2] (CBS1 only, D39A horcolin, from koff and Kd), “(2.9 ± 0.1) x 10^5 M^-1s^-1”. Besides, the koff2 entry in series [1] (CBS2, wt horcolin, sequential model) is given as “(2.5 ± 0.1) x 10^3 s^-1”; in series [3] (CBS2 only, D138A horcolin, two-state model), “(5.0 ± 0.4) x 10^3 s^-1”. In addition, the kon2 result in series [1] (CBS2, wt horcolin, sequential model, from koff and Kd) is recorded as “(5.3 ± 0.2) x 10^5 M^-1s^-1”; in series [3] (CBS2 only, D138A horcolin, from koff and Kd), “(1.6 ± 0.1) x 10^6 M^-1s^-1”. The equilibrium dissociation constant (Kd) was determined as 59 ± 2 mM in series [1] (Kd1, CBS1, wt horcolin, two-binding-site non-cooperative (NC) model, cluster of four residues); 19.9 ± 0.1 mM in series [1] (Kd1, CBS1, wt horcolin, two-site sequential binding model, 25 °C, pH 7.4); 7.7 ± 0.1 mM in series [1] (Kd2, CBS2, wt horcolin, two-binding-site non-cooperative (NC) model, cluster of four residues); 4.71 ± 0.02 mM in series [1] (Kd2, CBS2, wt horcolin, two-site sequential binding model, 25 °C, pH 7.4); 55.6 ± 0.2 mM in series [2]; 3.2 ± 0.3 mM in series [3]. In addition, in series [1] (wt horcolin), the “binding free energy difference ΔΔG^0 between CBS2 and CBS1” value was 0.85 kcal/mol. In addition, the “fold higher affinity for CBS2 than CBS1” value in series [1] (wt horcolin, sequential model) is recorded as 4.2 fold. Further, in series [2], the “fold increase of koff at CBS1, D39A versus wt” value is 7 fold. Besides, the “fold increase of kon at CBS1, D39A versus wt” value in series [2] worked out at 2.4 fold. In series [2] (D138A (CBS2) versus D39A (CBS1) horcolin), the “ΔΔG^0 between the two single-site binding events” value came to 1.7 kcal/mol. Also, the “factor of difference in koff between single-binding-site mutants” value in series [2] (D138A versus D39A horcolin) came to 3.3. In series [2] (D138A versus D39A horcolin), the “fold difference in kon between single-binding-site mutants” value worked out at 5.3 fold. The “fold increase of koff at CBS2, D138A versus wt” value in series [3] turned out to be 2 fold. Besides, the “fold increase of kon at CBS2, D138A versus wt” value in series [3] is reported as 3 fold.

B1: horcolin (natural protein, Hordeum vulgare (barley))
chain: MSKPVKIGPWGGNGGSERDVQPKPIRMVSMTVSSGAIVDAIAFTYVGTDNVQHSSGIKWGGTGGTEDTINLDATNYVTEISGTVGKFGTDDIVTSLKIITSKGVTRTYGSGTGIPFRVPVLDGGKIAGFFGRAGAFLDAIGFYITP
For the molecule B1, the “stoichiometry N” value in series [4] stood at 2.

B2: horcolin: dimeric mannose-specific jacalin-related lectin from Hordeum vulgare (barley), 146 amino acids per protomer (protein)
chain: MSKPVKIGPWGGNGGSERDVQPKPIRMVSMTVSSGAIVDAIAFTYVGTDNVQHSSGIKWGGTGGTEDTINLDATNYVTEISGTVGKFGTDDIVTSLKIITSKGVTRTYGSGTGIPFRVPVLDGGKIAGFFGRAGAFLDAIGFYITP
In the case of B2, the equilibrium dissociation constant (Kd) in series [5] was 14.4 nM. In addition, in series [6], the HIV-1 neutralization entry is recorded as “has the ability to neutralize HIV-1”.

Broadly, the Kd is a measure of binding affinity in units of concentration. Usually stoichiometry N stands for a count of units in the complex or per binding partner.
